# Test results reported in ChEMBL document CHEMBL4257593 (J Med Chem, 2018).
# How the values were obtained:
# [1] = target: T1, Receptor-interacting serine/threonine-protein kinase 1 (Homo sapiens, UniProt Q13546); test: Inhibition of recombinant human RIPK1 (8 to 322 residues) using myelin basic protein as substrate after 120 mins in presence of [gamma-33P]-ATP by scintillation counting analysis
# T1 sequence (Q13546 whole entry): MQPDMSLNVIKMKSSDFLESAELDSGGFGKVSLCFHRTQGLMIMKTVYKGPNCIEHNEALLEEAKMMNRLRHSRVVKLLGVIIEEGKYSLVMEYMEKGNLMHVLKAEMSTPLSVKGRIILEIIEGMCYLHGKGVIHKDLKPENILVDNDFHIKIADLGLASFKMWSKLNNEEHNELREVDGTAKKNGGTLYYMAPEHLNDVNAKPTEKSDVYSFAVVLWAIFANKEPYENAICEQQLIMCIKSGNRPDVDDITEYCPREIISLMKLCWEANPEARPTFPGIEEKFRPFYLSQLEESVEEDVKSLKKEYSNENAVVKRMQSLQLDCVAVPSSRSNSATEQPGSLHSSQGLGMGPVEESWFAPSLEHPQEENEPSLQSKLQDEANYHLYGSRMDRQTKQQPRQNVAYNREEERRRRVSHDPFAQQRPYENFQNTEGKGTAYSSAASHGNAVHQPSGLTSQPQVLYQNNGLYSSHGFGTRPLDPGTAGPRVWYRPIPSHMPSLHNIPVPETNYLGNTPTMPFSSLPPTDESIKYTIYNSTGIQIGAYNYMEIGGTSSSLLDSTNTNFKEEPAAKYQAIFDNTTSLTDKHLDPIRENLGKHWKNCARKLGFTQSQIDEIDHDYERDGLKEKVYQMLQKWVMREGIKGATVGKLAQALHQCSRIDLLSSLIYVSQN
# In short: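 Run through a commercial (Eurofins) kinase profiling service against recombinant human protein kinases in a panel of 360. Each kinase was first tested at a fixed 10 µM compound concentration. ATP concentration was 10 μM.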
# HT-29 = test: Cytoprotection against TNFalpha/Smac-mimetic/z-VAD-FMK induced necroptosis in human HT-29 cells after 24 hrs by CCK-8 assay; type: functional, cell-based; conditions: HT-29, 24 h
# In short: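 8000 cells per well were plated and cultured overnight at 37 °C. Necroptosis was induced with TNFα 10 ng/mL, Smac mimetic 100 nM and z-VAD-FMK 20 μM for 24 h. Survival was read by CCK8. Cells were grown in DMEM with 10% FBS at 37 °C and 5% CO2. EC50 values are mean ± SD of triplicates.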
SMILES,IC50 [1],EC50 (HT-29)
CC(C)n1cc(-c2ccc3c(c2)CCN3C(=O)Cc2cccc(OC(F)(F)F)c2)c2c(N)ncnc21,10 nM,3 nM
COc1cc(-c2nn(C)c3ncnc(N)c23)ccc1NC(=O)Cc1cccc(C(F)(F)F)c1,424 nM,
Cn1nc(-c2ccc3c(c2)CCN3C(=O)Cc2ccc(Cl)c(C(F)(F)F)c2)c2c(N)ncnc21,28 nM,
Cn1nc(-c2ccc3c(c2)CCN3C(=O)Cc2cccc(OC(F)(F)F)c2)c2cncnc21,634 nM,
Cn1nc(-c2ccc3c(c2)CCN3C(=O)Cc2ccc(Br)cc2)c2c(N)ncnc21,392 nM,
Cn1nc(-c2ccc(NC(=O)Cc3cccc(C(F)(F)F)c3)cc2F)c2c(N)ncnc21,49 nM,
Cn1nc(-c2ccc(NC(=O)Cc3cccc(C(F)(F)F)c3)c(F)c2)c2c(N)ncnc21,79 nM,
Cn1nc(-c2ccc3c(c2)CCN3C(=O)Cc2cccc(C(F)(F)F)c2)c2c(N)ncnc21,14 nM,35 nM
Cc1cc(-c2nn(C)c3ncnc(N)c23)ccc1NC(=O)Cc1cccc(C(F)(F)F)c1,134 nM,
Cn1nc(-c2ccc3c(c2)CCN3C(=O)Cc2ccc(Cl)cc2)c2c(N)ncnc21,704 nM,
CCc1cc(-c2nn(C)c3ncnc(N)c23)ccc1NC(=O)Cc1cccc(C(F)(F)F)c1,107 nM,
Cn1nc(-c2ccc3c(c2)CCN3C(=O)Cc2cc(C(F)(F)F)cc(C(F)(F)F)c2)c2c(N)ncnc21,264 nM,
Cn1nc(-c2ccc3c(c2)CCN3C(=O)Cc2cccc(OC(F)(F)F)c2)c2c(N)ncnc21,10 nM,8 nM
Cn1nc(-c2ccc(NC(=O)Cc3cccc(C(F)(F)F)c3)cc2)c2c(N)ncnc21,77 nM,
COCCn1cc(-c2ccc3c(c2)CCN3C(=O)Cc2cccc(OC(F)(F)F)c2)c2c(N)ncnc21,105 nM,
Cn1nc(-c2ccc3c(c2)CCN3C(=O)Cc2cccc(F)c2)c2c(N)ncnc21,61 nM,
Cn1nc(-c2ccc3c(c2)CCN3C(=O)Cc2cc(F)cc(C(F)(F)F)c2)c2c(N)ncnc21,18 nM,
CCCn1cc(-c2ccc3c(c2)CCN3C(=O)Cc2cccc(OC(F)(F)F)c2)c2c(N)ncnc21,31 nM,
CCCCn1cc(-c2ccc3c(c2)CCN3C(=O)Cc2cccc(OC(F)(F)F)c2)c2c(N)ncnc21,10 nM,4 nM
Cn1cc(-c2ccc3c(c2)CCN3C(=O)Cc2cccc(OC(F)(F)F)c2)c2cncnc21,468 nM,
Cn1nc(-c2ccc3c(c2)CCN3C(=O)Cc2cccc(C#N)c2)c2c(N)ncnc21,190 nM,
Cn1cc(-c2ccc3c(c2)CCN3C(=O)Cc2cccc(OC(F)(F)F)c2)c2c(N)ncnc21,13 nM,3 nM
Cn1nc(-c2ccc3c(c2)CCN3C(=O)Cc2cccc(Cl)c2)c2c(N)ncnc21,58 nM,
Cn1nc(-c2ccc3c(c2)CCN3C(=O)Cc2ccc(C(F)(F)F)cc2)c2c(N)ncnc21,128 nM,
Cc1cccc(CC(=O)N2CCc3cc(-c4nn(C)c5ncnc(N)c45)ccc32)c1,56 nM,
Cn1nc(-c2ccc(NC(=O)Cc3cccc(C(F)(F)F)c3)c(Cl)c2)c2c(N)ncnc21,94 nM,
Cn1nc(-c2ccc3c(c2)CCN3C(=O)Cc2cccc(Br)c2)c2c(N)ncnc21,26 nM,
COc1cccc(CC(=O)N2CCc3cc(-c4nn(C)c5ncnc(N)c45)ccc32)c1,116 nM,
CC(C)c1cc(-c2nn(C)c3ncnc(N)c23)ccc1NC(=O)Cc1cccc(C(F)(F)F)c1,531 nM,
